Test results reported in ChEMBL document CHEMBL3232760 (Bioorg Med Chem, 2014).
Activity calls are given as the source filed them. No cut-off for these calls is given here.

Columns and labels:
Type in all cases: cell-based
[1] = target: T1, Estrogen receptor (Homo sapiens) (UniProt P03372); test: Agonist activity at human Gal4-fused ER-alpha expressed in HEK293 cells at 10 uM by luciferase reporter gene assay relative to 17beta-estradiol
T1 sequence (whole entry): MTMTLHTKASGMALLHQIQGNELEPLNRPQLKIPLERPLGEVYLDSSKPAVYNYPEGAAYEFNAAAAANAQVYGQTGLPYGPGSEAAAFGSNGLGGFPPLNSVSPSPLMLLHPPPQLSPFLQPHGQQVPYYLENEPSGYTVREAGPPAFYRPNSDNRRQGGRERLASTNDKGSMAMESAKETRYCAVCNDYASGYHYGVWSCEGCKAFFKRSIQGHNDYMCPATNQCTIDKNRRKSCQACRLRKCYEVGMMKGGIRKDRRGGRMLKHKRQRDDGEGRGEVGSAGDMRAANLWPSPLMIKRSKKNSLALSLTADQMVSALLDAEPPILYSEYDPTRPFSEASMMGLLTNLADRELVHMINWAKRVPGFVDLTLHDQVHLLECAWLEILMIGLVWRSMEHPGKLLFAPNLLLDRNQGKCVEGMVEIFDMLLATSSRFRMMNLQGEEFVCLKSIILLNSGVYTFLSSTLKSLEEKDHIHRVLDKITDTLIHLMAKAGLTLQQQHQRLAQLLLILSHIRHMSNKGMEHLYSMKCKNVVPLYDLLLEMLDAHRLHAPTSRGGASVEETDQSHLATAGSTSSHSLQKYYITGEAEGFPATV
How it was run: (§1)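 Agonist mode: HEK293 cells in phenol-red-free DMEM with 5% FBS, 37 °C, 5% CO2, calcium phosphate cotransfected with GAL4-responsive MH100(UAS)x4-tk-LUC reporter, ER receptor fragment plasmid and beta-galactosidase plasmid. Compound added 8 h post-transfection, cells harvested 16–20 h later. Luciferase normalized to beta-galactosidase, triplicate means.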

[2] = target: T2, Estrogen receptor (Homo sapiens, UniProt P03372); test: Antagonist activity at human Gal4-fused ER-alpha expressed in HEK293 cells assessed as inhibition of 17beta-estradiol-induced effect by luciferase reporter gene assay
T2 sequence (P03372 whole entry): T1 sequence (whole entry)
How it was run: (§2)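 With 0.3 nM 17beta-estradiol present, HEK293 cells calcium phosphate cotransfected with GAL4-responsive luciferase reporter, ER plasmid and beta-galactosidase were treated 8 h post-transfection for 16–20 h. Normalized luciferase, triplicate means; antagonism expressed as IC50 (nM).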

[3] = target: T3, Estrogen receptor beta (Homo sapiens, UniProt Q92731); test: Antagonist activity at human Gal4-fused ER-beta expressed in HEK293 cells assessed as inhibition of 17beta-estradiol-induced effect by luciferase reporter gene assay; how it was run: as §2
T3 sequence (Q92731 whole entry, the tested form may be a part): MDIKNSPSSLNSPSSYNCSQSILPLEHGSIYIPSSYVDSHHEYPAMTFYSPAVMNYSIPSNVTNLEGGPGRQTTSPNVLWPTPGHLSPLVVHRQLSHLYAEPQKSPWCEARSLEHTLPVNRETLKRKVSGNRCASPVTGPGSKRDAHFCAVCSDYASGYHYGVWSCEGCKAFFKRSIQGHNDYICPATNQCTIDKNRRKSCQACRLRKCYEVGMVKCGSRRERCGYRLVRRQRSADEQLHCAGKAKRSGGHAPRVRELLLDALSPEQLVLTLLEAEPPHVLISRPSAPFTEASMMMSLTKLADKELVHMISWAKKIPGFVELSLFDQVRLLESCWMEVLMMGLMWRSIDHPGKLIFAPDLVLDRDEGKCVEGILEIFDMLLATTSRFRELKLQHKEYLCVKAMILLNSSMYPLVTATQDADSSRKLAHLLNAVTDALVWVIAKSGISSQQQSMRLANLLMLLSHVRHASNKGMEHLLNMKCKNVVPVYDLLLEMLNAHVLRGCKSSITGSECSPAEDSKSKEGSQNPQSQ

[4] = target: T3, Estrogen receptor beta; test: Agonist activity at human Gal4-fused ER-beta expressed in HEK293 cells at 10 uM by luciferase reporter gene assay relative to 17beta-estradiol; how it was run: as §1
[5] = target: T2, Estrogen receptor; test: Agonist activity at human Gal4-fused ER-alpha expressed in HEK293 cells by luciferase reporter gene assay
How it was run: (§3)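 GAL4-ER fusion reporter in HEK293 (phenol-red-free DMEM, 5% FBS), calcium phosphate transfection with MH100(UAS)x4-tk-LUC and beta-galactosidase control; compounds given 8 h after transfection, harvest at 16–20 h. Luciferase/beta-galactosidase ratio, triplicate means; agonism expressed as EC50 (nM).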

[6] = target: T3, Estrogen receptor beta; test: Agonist activity at human Gal4-fused ER-beta expressed in HEK293 cells by luciferase reporter gene assay; how it was run: as §3
[7] = target: T4, Steryl-sulfatase (Homo sapiens) (UniProt P08842); test: Inhibition of steroid sulfatase in human MCF7 cells assessed as conversion of [3H]E1S to [3H]E1 and [3H]E2 at 0.1 uM after 5 hrs by liquid scintillation counting
T4 sequence (whole entry): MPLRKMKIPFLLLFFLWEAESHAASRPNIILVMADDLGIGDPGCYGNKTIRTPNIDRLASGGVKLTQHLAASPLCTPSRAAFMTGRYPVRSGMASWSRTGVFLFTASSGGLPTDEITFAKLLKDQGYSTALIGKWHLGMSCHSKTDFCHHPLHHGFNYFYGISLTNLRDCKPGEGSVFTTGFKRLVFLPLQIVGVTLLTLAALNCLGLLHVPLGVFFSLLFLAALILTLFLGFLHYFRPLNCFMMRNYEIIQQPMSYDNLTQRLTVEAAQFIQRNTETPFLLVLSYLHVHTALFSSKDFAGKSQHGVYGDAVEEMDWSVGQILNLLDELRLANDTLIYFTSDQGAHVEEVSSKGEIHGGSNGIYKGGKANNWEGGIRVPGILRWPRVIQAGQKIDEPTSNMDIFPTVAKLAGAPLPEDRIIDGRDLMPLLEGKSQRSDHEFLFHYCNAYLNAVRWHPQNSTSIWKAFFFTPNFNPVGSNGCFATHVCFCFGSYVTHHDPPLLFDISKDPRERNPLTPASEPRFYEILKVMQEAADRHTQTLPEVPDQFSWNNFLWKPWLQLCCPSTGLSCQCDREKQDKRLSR
How it was run: (§4)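 MCF-7 homogenate (freeze–thaw five times, diluted in Tris–EDTA, centrifuged 15,000g 4 °C 15 min, supernatant adjusted to 0.2 mg/mL protein by Bradford) incubated with [3H]E1S (final 10 nM) and inhibitor at 37 °C for 5 h. Toluene extraction of [3H]E1 plus [3H]E2, liquid scintillation counting; 1 uM STX64 defined 100%; triplicate.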

[8] = target: T3, Estrogen receptor beta; test: Antagonist activity at human Gal4-fused ER-beta expressed in HEK293 cells assessed as inhibition of 17beta-estradiol-induced effect at 3 uM by luciferase reporter gene assay
How it was run: (§5)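 Antagonist mode in transfected HEK293 GAL4-ER luciferase system, with cells co-treated with 0.3 nM 17beta-estradiol. Compound added 8 h post-transfection, 16–20 h treatment, luciferase normalized to beta-galactosidase, triplicate means.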

[9] = target: T1, Estrogen receptor (Homo sapiens); test: Antagonist activity at human Gal4-fused ER-alpha expressed in HEK293 cells assessed as inhibition of 17beta-estradiol-induced effect at 3 uM by luciferase reporter gene assay; how it was run: as §5
[10] = target: T4, Steryl-sulfatase (Homo sapiens); test: Inhibition of steroid sulfatase in human MCF7 cells assessed as conversion of [3H]E1S to [3H]E1 and [3H]E2 at 1 uM after 5 hrs by liquid scintillation counting; how it was run: as §4
[11] = target: T5, Steryl-sulfatase (Homo sapiens, UniProt P08842); test: Inhibition of steroid sulfatase in human MCF7 cells assessed as conversion of [3H]E1S to [3H]E1 and [3H]E2 after 5 hrs by liquid scintillation counting; how it was run: as §4
T5 sequence (P08842 whole entry): T4 sequence (whole entry)

[12] = target: T3, Estrogen receptor beta; test: Antagonist activity at human Gal4-fused ER-beta expressed in HEK293 cells assessed as inhibition of 17beta-estradiol-induced effect at 1 uM by luciferase reporter gene assay; how it was run: as §5

| Compound | Activity [1] | Activity [4] | inhibition [7] | inhibition [8] | inhibition [9] | inhibition [10] | also measured |
| --- | --- | --- | --- | --- | --- | --- | --- |
| CCC[Si](CCC)(c1ccc(O)c(C)c1)c1ccc(O)c(C)c1 | 5.6% | 4.9% | – | – | – | – | IC50 [2]: 26.2 nM; IC50 ([3]; read-out: IC50): 804 nM |
| CCCC(CCC)(c1ccc(O)c(C)c1)c1ccc(O)c(C)c1 | – | 6.1% | – | – | – | – | EC50 [5]: Not Active |
| CCCCC(CCCC)(c1ccc(O)c(C)c1)c1ccc(O)c(C)c1 | – | – | – | – | – | – | EC50 [5]: Not Active; EC50 [6]: Not Active |
| CCC(CC)(c1ccc(O)cc1)c1ccc(O)cc1 | – | 9.3% | – | – | – | – | IC50 [2]: 118 nM; EC50 [5]: Not Active |
| CCCCC(CCCC)(c1ccc(OS(N)(=O)=O)c(C)c1)c1ccc(OS(N)(=O)=O)c(C)c1 | – | – | 10.3% | inactive | 42.5% | 28% | – |
| CCCC[Si](CCCC)(c1ccc(OS(N)(=O)=O)c(C)c1)c1ccc(OS(N)(=O)=O)c(C)c1 | – | – | < 10% | inactive | 16.4% | 16.4% | – |
| CCC(CC)(c1ccc(OS(N)(=O)=O)c(C)c1)c1ccc(OS(N)(=O)=O)c(C)c1 | inactive | inactive | < 10% | 49.3% | 36.7% | 25.4% | – |
| NS(=O)(=O)Oc1ccc2c3c(c(=O)oc2c1)CCCCC3 | – | – | – | – | – | 100% | – |
| CCC[Si](CCC)(c1ccc(OS(N)(=O)=O)c(C)c1)c1ccc(OS(N)(=O)=O)c(C)c1 | – | – | < 10% | 18% | 87.1% | 18.7% | – |
| C[Si](C)(c1ccc(O)cc1)c1ccc(O)cc1 | 25.3% | – | < 10% | – | 50.9% | < 10% | IC50 ([3]; hek293): Not Active |
| NS(=O)(=O)Oc1ccc(Sc2ccc(OS(N)(=O)=O)cc2)cc1 | – | 82.8% | 57.1% | inactive | – | 89.7% | IC50 [11]: 88 nM; EC50 [5]: Active |
| CC(C)(c1ccc(OS(N)(=O)=O)cc1)c1ccc(OS(N)(=O)=O)cc1 | 9.5% | inactive | < 10% | 7.79% | 6.63% | < 10% | – |
| CC[Si](CC)(c1ccc(O)cc1)c1ccc(O)cc1 | 7.1% | 11.9% | – | – | – | – | IC50 [2]: 115 nM; inhibition [12]: 53% |
| CCCC(CCC)(c1ccc(OS(N)(=O)=O)c(C)c1)c1ccc(OS(N)(=O)=O)c(C)c1 | – | – | < 10% | 43.9% | 54.9% | 21.1% | – |
| NS(=O)(=O)Oc1ccc(Cc2ccc(OS(N)(=O)=O)cc2)cc1 | – | – | < 10% | 2.25% | – | 50.1% | IC50 [11]: 1020 nM; EC50 [5]: Active |
| Oc1ccc(Sc2ccc(O)cc2)cc1 | 37.8% | – | – | – | – | – | IC50 ([3]; hek293): Not Active |
| CC[Si](CC)(c1ccc(O)c(C)c1)c1ccc(O)c(C)c1 | – | – | – | 53.5% | – | – | IC50 [2]: 29.7 nM |
| CCC(CC)(c1ccc(OS(N)(=O)=O)cc1)c1ccc(OS(N)(=O)=O)cc1 | inactive | inactive | 11% | 49.3% | 53.2% | 29.9% | – |
| C[Si](C)(c1ccc(O)cc1)c1ccc(OS(N)(=O)=O)cc1 | – | – | 25.2% | – | – | 76.4% | – |
| CN(C)S(=O)(=O)Oc1ccc([Si](C)(C)c2ccc(OS(=O)(=O)N(C)C)cc2)cc1 | – | – | < 10% | – | – | < 10% | – |
| CC(C)(c1ccc(O)cc1)c1ccc(O)cc1 [BISPHENOL A] | 28.7% | – | – | – | 36.1% | – | IC50 ([3]; hek293): Not Active |
| CC[Si](CC)(c1ccc(OS(N)(=O)=O)c(C)c1)c1ccc(OS(N)(=O)=O)c(C)c1 | inactive | inactive | 22.6% | 47.2% | 94.8% | 82.6% | IC50 [11]: 170 nM |
| C[Si](C)(c1ccc(OS(N)(=O)=O)cc1)c1ccc(OS(N)(=O)=O)cc1 | 10.8% | 16.7% | 35.8% | inactive | inactive | 81.9% | – |
| CC[Si](CC)(c1ccc(OS(N)(=O)=O)cc1)c1ccc(OS(N)(=O)=O)cc1 | inactive | 1.1% | 62% | 62.8% | 100% | 96.4% | – |
| Oc1ccc(Cc2ccc(O)cc2)cc1 | – | – | – | – | 22.6% | – | IC50 ([3]; hek293): Not Active |
| CCC(CC)(c1ccc(O)c(C)c1)c1ccc(O)c(C)c1 | – | – | – | – | – | – | IC50 [2]: 3.53 nM; EC50 [5]: Not Active; EC50 [6]: Not Active |
